From ChEMBL document CHEMBL1938313, “Influence of the skeleton on the cytotoxicity of flavonoids” (Bioorg Med Chem, 2012)

Experiments:
KB [1] = assay: Cytotoxicity against human KB cells assessed as growth inhibition at 10 '-6 M after 72 hrs by MTS assay; type: functional; settings: read-out: GI
Method in brief: (§1)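 Cells seeded at 600 per well, dosed 24 h later from DMSO stocks over 0.5 nM–10 µM (DMSO 1% final in controls). KB was grown in D-MEM with 10% fetal calf serum; HL60 in complete RPMI. After 72 h, MTS was added for 3 h at 37 °C and A490 read. Inhibition % = (1 − OD treated/OD control) × 100, in triplicate; IC50 runs were in duplicate.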

HL-60 [2] = assay: Cell cycle arrest in human HL60 cells assessed as accumulation at Sub G1 phase at 100 nM after 24 hrs by propidium iodide based flow cytometry analysis (reference value: 2.3 %); type: functional
HL-60 [3] = assay: Induction of apoptosis in human HL60 cells assessed as viable cells at 100 nM after 24 hrs using annexin-V-PE/7-AAD staining by flow cytometry analysis (reference value: 90.8 %); type: functional; settings: HL-60, 24 h, read-out: Activity
[4] = Inhibition of sheep brain tubulin polymerization after 10 mins by turbidimetry analysis; design: species or system Ovis aries
Method in brief: (§2)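 Microtubule protein was purified from sheep brain by two assembly/disassembly cycles (37 °C/0 °C) in 100 mM MES pH 6.6, 1 mM EGTA, 0.5 mM MgCl2. Compound in DMSO (1 µL) was added to 150 µL microtubule solution, incubated 10 min at 37 °C then 5 min at 0 °C, and turbidity read at 350 nm. Single tests were at ~2 × 10^-5 M; IC50 was also expressed relative to deoxypodophyllotoxin IC50.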

HL-60 [5] = assay: Cell cycle arrest in human HL60 cells assessed as accumulation at Sub G1 phase at 100 nM after 48 hrs by propidium iodide based flow cytometry analysis (reference value: 4 %); type: functional
HL-60 [6] = assay: Cytotoxicity against human HL60 cells after 72 hrs by MTS assay; type: functional, cell-based; settings: HL-60, 72 h; method in brief: as §1
HL-60 [7] = assay: Induction of apoptosis in human HL60 cells assessed as late apoptotic cells at 100 nM after 24 hrs using annexin-V-PE/7-AAD staining by flow cytometry analysis (reference value: 0.8 %); type: functional
HL-60 [8] = assay: Cell cycle arrest in human HL60 cells assessed as accumulation at S phase at 100 nM after 24 hrs by propidium iodide based flow cytometry analysis (reference value: 22.3 %); type: functional
HL-60 [9] = assay: Cell cycle arrest in human HL60 cells assessed as accumulation at G2/M phase at 100 nM after 24 hrs by propidium iodide based flow cytometry analysis (reference value: 24.8 %); type: functional
HL-60 [10] = assay: Cell cycle arrest in human HL60 cells assessed as accumulation at G0/G1 phase at 100 nM after 24 hrs by propidium iodide based flow cytometry analysis (reference value: 50.6 %); type: functional
HL-60 [11] = assay: Cell cycle arrest in human HL60 cells assessed as accumulation at G2/M phase at 100 nM after 48 hrs by propidium iodide based flow cytometry analysis (reference value: 23.9 %); type: functional
HL-60 [12] = assay: Cell cycle arrest in human HL60 cells assessed as accumulation at S phase at 100 nM after 48 hrs by propidium iodide based flow cytometry analysis (reference value: 20.9 %); type: functional
HL-60 [13] = assay: Induction of apoptosis in human HL60 cells assessed as late apoptotic cells at 100 nM after 48 hrs using annexin-V-PE/7-AAD staining by flow cytometry analysis (reference value: 0.6 %); type: functional
HL-60 [14] = assay: Induction of apoptosis in human HL60 cells assessed as early apoptotic cells at 100 nM after 24 hrs using annexin-V-PE/7-AAD staining by flow cytometry analysis (reference value: 7.5 %); type: functional
HL-60 [15] = assay: Induction of apoptosis in human HL60 cells assessed as viable cells at 100 nM after 48 hrs using annexin-V-PE/7-AAD staining by flow cytometry analysis (reference value: 83.9 %); type: functional; settings: HL-60, 48 h, read-out: Activity
HL-60 [16] = assay: Induction of apoptosis in human HL60 cells assessed as early apoptotic cells at 100 nM after 48 hrs using annexin-V-PE/7-AAD staining by flow cytometry analysis (reference value: 14.7 %); type: functional
Ovis aries [17] = species: Ovis aries; assay: Ratio of compound IC50 to DPPT IC50 for sheep brain tubulin; method in brief: as §2
HL-60 [18] = assay: Cell cycle arrest in human HL60 cells assessed as accumulation at G0/G1 phase at 100 nM after 48 hrs by propidium iodide based flow cytometry analysis (reference value: 51.2 %); type: functional
Ovis aries [19] = species: Ovis aries; assay: Inhibition of sheep brain tubulin polymerization at 2 x 10 '-5 M after 10 mins by turbidimetry; method in brief: as §2
KB [20] = assay: Cytotoxicity against human KB cells after 72 hrs by MTS assay; type: functional, cell-based; method in brief: as §1

Row | SMILES | inhibition of growth at 1 µM (KB [1]) [%] | viability at 0.1 µM (HL-60 [3]) [%] | Activity (HL-60 [7]) [%] | Activity (HL-60 [13]) [%] | Activity (HL-60 [14]) [%] | viability at 0.1 µM (HL-60 [15]) [%] | Activity (HL-60 [16]) [%] | other results
1 | COc1ccc(/C=C2\Oc3c(OC)c(O)c(OC)c(OC)c3C2=O)cc1N | 0 |  |  |  |  |  |  | 
2 | COc1ccc(-c2oc3c(OC)c(OC)c(OC)c(O)c3c(=O)c2OC)cc1N | 99 | 74.2 | 2.1 | 1.9 | 22.8 | 56.3 | 41 | Activity (HL-60 [2]): 8.9%; IC50 [4]: 9 µM; Activity (HL-60 [5]): 19.1%; IC50 (HL-60 [6]): 0.055 µM; Activity (HL-60 [8]): 17.5%; Activity (HL-60 [9]): 33.3%; Activity (HL-60 [10]): 40.3%; Activity (HL-60 [11]): 21.3%; Activity (HL-60 [12]): 26.5%; Ratio IC50 (Ovis aries [17]): 4; Activity (HL-60 [18]): 33.1%
3 | COc1ccc(/C=C2\Oc3c(OC)c(OC)c(OC)c(O)c3C2=O)cc1N | 0 |  |  |  |  |  |  | 
4 | COc1cccc2c1C(=O)c1c(O)c3c(c(O)c1C2=O)C[C@@](O)(C(=O)CO)C[C@@H]3O[C@H]1C[C@H](N)[C@H](O)[C@H](C)O1 [DOXORUBICIN] |  | 81 | 0.9 | 1.9 | 17.8 | 29.8 | 68 | 
5 | COc1ccc(-c2coc3c(OC)c(OC)c(OC)c(O)c3c2=O)cc1[N+](=O)[O-] | 18 |  |  |  |  |  |  | 
6 | COc1ccc(/C=C2\Oc3c(OC)c(OC)c(OC)c(OC)c3C2=O)cc1N | 0 |  |  |  |  |  |  | 
7 | COc1ccc(/C=C2\Oc3c(cc(OC)c(OC)c3OC)C2=O)cc1O | 100 | 81.1 | 1.1 | 1.1 | 16.8 | 73.3 | 24.9 | inhibition (Ovis aries [19]): 21%; Activity (HL-60 [2]): 14.4%; Activity (HL-60 [5]): 21.1%; IC50 (HL-60 [6]): 0.12 µM; Activity (HL-60 [8]): 20.6%; Activity (HL-60 [9]): 24.7%; Activity (HL-60 [10]): 40.3%; Activity (HL-60 [11]): 18.2%; Activity (HL-60 [12]): 25.6%; IC50 (KB [20]): 0.11 µM; Activity (HL-60 [18]): 35.1%
8 | COc1ccc(/C=C2\Oc3c(OC)c(OC)c(OC)c(O)c3C2=O)cc1[N+](=O)[O-] | 0 |  |  |  |  |  |  | 
9 | COc1ccc(/C=C2\Oc3c(cc(OC)c(OC)c3OC)C2=O)cc1[N+](=O)[O-] | 0 |  |  |  |  |  |  | inhibition (Ovis aries [19]): 12%
10 | COc1ccc(-c2coc3c(OC)c(OC)c(OC)c(O)c3c2=O)cc1N | 0 |  |  |  |  |  |  | 
